Screens: PubChem BioAssay, several laboratories
Most compounds without a hit are left out; they make up all but 6.7% or so of the library.
GRIN3A LBD mod: binders of NR3A ligand-binding domain, primary screen, biophysical, differential scanning fluorimetry, uHTS. Glutamate receptor ionotropic, NMDA 3A (GRIN3A) ligand-binding domain. NR3A LBD differential scanning fluorimetry, Tm shift; 0% = protein alone, 100% = glycine-bound protein. Tm shift relative to glycine control, % at 25 µM. 340,000 tested, 2.5% active. AID 1259313, 2017;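 active = melting temperature shift of at least 10% of the positive control shift, at one fixed dose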
Beta cell apopt: inhibitors of cytokine-induced beta cell apoptosis, primary screen, luminescence; 300,000 tested, 0.8% active; INS-1E cytokine-induced death, ATP luminescence, 48 h; percent of positive-control rescue, neutral wells zero; protection from apoptosis, % (no concentration beside the values);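 active = Every replicate reaches about 75%, or at least half do and their mean reaches it too, limit read from the data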;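 also: 0% = cytokine-treated negative control wells and 100% = positive control rescue; higher means more ATP so stronger rescue from cytokine killing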
CSC inhib: cancer stem cell viability inhibitors, primary screen, luminescence. inhibition, % at 7.5 µM. cancer stem cell-like cells viability. 300,000 tested, 1.1% active; in the data active = inhibition above about 75%; tested in HMLE shEcad cells
PREPL inhibitor: PREPL enzyme inhibitors, primary screen, biochemical, fluorescence polarization | recombinant PREPL, fluorescence polarization activity-based probe | inhibition, % at 5.96 µM | 320,000 tested, 0.68% active | AID 2751, 2010; in the data active = inhibition above about 43%;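 also: 0% = enzyme with DMSO and 100% = wells lacking enzyme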
Target sequence (Q4J6C6 whole entry, looked up): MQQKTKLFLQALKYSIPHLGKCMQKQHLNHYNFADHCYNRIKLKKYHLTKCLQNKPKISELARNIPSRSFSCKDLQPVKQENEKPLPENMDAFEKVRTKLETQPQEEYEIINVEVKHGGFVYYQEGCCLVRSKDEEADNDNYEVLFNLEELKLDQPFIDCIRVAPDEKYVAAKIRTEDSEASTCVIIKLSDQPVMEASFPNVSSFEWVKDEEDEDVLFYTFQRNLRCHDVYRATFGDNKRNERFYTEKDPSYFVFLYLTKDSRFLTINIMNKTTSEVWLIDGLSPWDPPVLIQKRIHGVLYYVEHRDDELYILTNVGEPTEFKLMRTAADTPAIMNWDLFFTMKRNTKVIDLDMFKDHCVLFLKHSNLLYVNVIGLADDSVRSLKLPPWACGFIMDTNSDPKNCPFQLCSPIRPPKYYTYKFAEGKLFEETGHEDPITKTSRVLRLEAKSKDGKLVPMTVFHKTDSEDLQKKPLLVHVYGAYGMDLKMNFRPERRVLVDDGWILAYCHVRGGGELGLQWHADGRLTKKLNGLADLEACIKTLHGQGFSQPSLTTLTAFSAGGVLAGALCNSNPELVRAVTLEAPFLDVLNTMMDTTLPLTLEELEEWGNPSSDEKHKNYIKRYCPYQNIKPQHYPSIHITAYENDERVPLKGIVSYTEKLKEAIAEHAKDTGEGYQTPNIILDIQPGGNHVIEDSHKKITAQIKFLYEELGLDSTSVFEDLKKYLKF
CHOP inhibitor: inhibitors of CHOP promoter induction, primary screen, cell-based, unfolded protein response, luciferase reporter | CHO-K1 CHOP-promoter luciferase, tunicamycin-induced, 15-18 h | inhibition, % at 10 µM | 220,000 tested, 3.8% active;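 active = compounds that reduced the stress-induced luciferase reporter signal by more than about 70% of percent inhibition, limit read from the data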;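 also: 0% = tunicamycin plus vehicle and 100% = wells without tunicamycin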
T cruzi inh: inhibitors of intracellular T. cruzi growth, primary screen, luminescence, NIH3T3 host cells. T. cruzi beta-gal in NIH3T3, 90 h. inhibition, % (test concentration not listed). 300,000 tested, 1.4% active;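 active = mean inhibition across valid replicates above about 55%, limit read from the data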;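 also: signal also drops with host cell toxicity which is not excluded here; 0% = plate median of DMSO wells and 100% = zero luminescence signal; higher percent means less beta-gal luminescence so fewer parasites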
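Assay system: NIH/3T3 host cells with β-galactosidase reporter T. cruzi; input: 5,000 host fibroblasts per well; compound: single 50 nL compound addition per well in DMSO; timing: ≥90 h infection period, 3 h prior cell attachment; measured by: GalScreen β-gal luminescence, detergent lysis, 60 min; evaluation: percent inhibition of parasite-derived β-gal signal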
* marks the source's active call; other numbers are inactive results; . = no result shown.

SMILES	GRIN3A LBD mod	Beta cell apopt	CSC inhib	PREPL inhibitor	CHOP inhibitor	T cruzi inh
O=C1c2ccccc2NC(c2ccc(-c3ccc(F)cc3)o2)N1O (stereo unspecified)	-4.7	-1.4	16.7	2.8	.	.
CCc1ccc(NC(=O)CSc2nc3cc(C(=O)OC)ccc3c(=O)n2Cc2ccco2)cc1	0.5	9.1	-0.5	5.4	-8.1	-0.3
CC(=O)c1ccc(N2CCN(c3ccc(S(=O)(=O)NCCN(C)C)cc3[N+](=O)[O-])CC2)cc1	0.8	8.2	36.4	25.9	7.1	59.2*
O=C(C1CCCN(S(=O)(=O)c2ccc(F)cc2)C1)N1CCOCC1 (stereo unspecified)	25.9*	.	.	.	.	.
CCOc1ccc(N(CC(=O)NCCSCc2ccc(Cl)cc2)S(C)(=O)=O)cc1	0.4	-0.7	10.7	-25.0	.	2.2
Cc1ccc(OCc2nnc(NC(=O)Cc3cccs3)s2)cc1	.	.	.	.	64.7	0.0
CCCCOc1ccc(C(=O)NCC(=O)NC2CCC(C)CC2)cc1 (stereo unspecified)	-1.8	0.2	1.1	3.5	.	4.4
c1cnc2ccc3c(c2c1)COCO3	-0.2	.	.	.	.	.
O=C(Nc1ccccc1)C1=C[C@@H](c2ccc(C(F)(F)F)cc2)C[C@@H](OCc2ccc(CO)cc2)O1	5.4	11.7	79.2*	11.0	-18.2	42.7
C[C@H](NC(=O)c1nc[nH]c1C(=O)NCc1ccc(CNC(=O)OC(C)(C)C)cc1)C(=O)OCc1ccccc1	-9.6	-1.8	-9.8	-6.4	.	.
O=C(C1=NN[C@@H]2C(=O)N(c3cccc(C(F)(F)F)c3)C(=O)[C@H]12)C(c1ccccc1)c1ccccc1	15.5*	-5.3	12.7	-1.8	62.0	9.0
Cc1nc(Nc2ccc(S(=O)(=O)N3CCCCC3C)cc2)c2nnn(Cc3ccccc3)c2n1 (stereo unspecified)	-2.1	75.5*	6.4	-25.1	74.0*	63.6*
O=C(CCc1ccccc1)Nc1cc(C(=O)O)cc(C(=O)O)c1	-0.5	-1.5	-11.6	2.4	-23.9	-10.2
O=C(Cc1c(F)cccc1Cl)NNC(=O)c1ccccc1Cl	0.4	-3.7	-15.5	1.7	.	.
O=C1C2C3C=CC(C3=C3CCCCC3)C2C(=O)N1Cc1ccccc1 (stereo unspecified)	.	-2.1	10.2	0.7	86.2*	16.8
O=S(Cc1ccccc1)CC(O)(c1ccc(Cl)cc1)c1ccc(Cl)cc1 (stereo unspecified)	-15.9	-1.6	18.2	-11.6	84.8*	21.6
O=C(Cn1c2ccccc2c(=O)c2ccccc21)N/N=C/c1cc([N+](=O)[O-])ccc1N1CCCCCC1	-7.0	15.8	-2.9	-4.5	-63.7	-21.0
CCCCCCCCCCn1ccc(=N)cc1	-3.8	116.4*	35.9	1.9	80.1*	76.6*
CC(C)(C)c1ccc(NC(=O)COC(=O)c2ccc(NS(=O)(=O)c3ccc(F)c(F)c3)cc2)cc1	30.4*	-7.0	-12.1	1.8	25.1	8.4
O=C(/C=C/c1ccc(O)cc1)c1ccccc1	6.8	-1.1	38.5	18.3	-22.4	-1.4
COc1ccc(/C=N\NS(=O)(=O)c2ccc(Cl)cc2)cc1COc1ccccc1[N+](=O)[O-]	23.6*	-6.9	9.7	-2.9	49.9	40.8
CN1CCN(C(CNC(=O)C(=O)Nc2ccc3c(c2)OCCO3)c2ccc(F)cc2)CC1 (stereo unspecified)	.	-1.2	-7.0	-0.9	.	61.8*
COc1ccc(OCc2ccc(/C=N\NC(=O)c3sccc3C)o2)cc1	-3.6	6.6	-11.7	.	.	.
Cc1cc(C)c(S(=O)(=O)Cc2ccccc2)c(Cl)n1	-0.7	-3.2	-5.3	2.8	.	-0.3
CCc1c(-c2ccccc2)nc2sc3c(c2c1N)CCCC3	-7.1	14.3	7.0	13.8	35.3	55.4*
SMILES	GRIN3A LBD mod	Beta cell apopt	CSC inhib	PREPL inhibitor	CHOP inhibitor	T cruzi inh
O=C(CN1C(=O)c2cccc([N+](=O)[O-])c2C1=O)NCc1ccccc1	0.6	-8.9	1.9	15.0	.	-5.2
Cc1ncoc1C(=O)N1CCCC(N2CCN(c3ccccc3F)CC2)C1 (stereo unspecified)	-1.1	-1.2	6.1	15.5	.	2.2
O=C(CSc1n[nH]c(=O)n1-c1ccccc1)N1CCOCC1	0.9	6.8	8.3	14.3	.	-9.5
O=C(Nc1cccc(Cl)c1)OCc1cn(-c2ccccc2)nn1	10.7*	.	5.2	-19.7	34.0	12.6
O=C(O)/C=C/c1ccc(S(=O)(=O)NCc2ccco2)cc1	1.2	-1.0	3.7	-5.0	-11.5	-16.6
Cc1ccccc1OCC(=O)Nc1nnc(C2CCCC2)s1	1.7	.	-4.4	-6.5	.	-2.8
O=C(Nc1cccnc1)Nc1ccccc1Cl	2.0	1.2	-3.9	4.8	17.9	-20.8
CCCCN1CC(COCc2ccccc2)Oc2ccccc2S1(=O)=O (stereo unspecified)	16.8*	.	.	.	.	.
COc1ccc2cc(/C=N/NC(=O)CN(c3ccccc3C)S(=O)(=O)c3ccccc3)c(Cl)nc2c1	11.2*	-4.0	19.4	14.2	16.2	-3.2
COC(=O)c1c(NC(=O)c2ccco2)sc2c1CCC2	0.2	4.4	76.5*	0.2	76.1*	5.3
O=C(c1ccccc1)c1c[nH]c(C(=O)NNc2ccccc2)c1	0.8	12.3	96.7*	6.6	12.6	57.2*
CC(=O)c1ccc(NC(=O)Nc2cccc3ccccc23)cc1	12.9*	-2.3	-3.8	.	.	.
Cc1ccc(C(=O)N/C(=C\c2cccs2)C(=O)N2CCOCC2)cc1C	1.7	-2.2	-5.9	-1.9	.	0.4
CCOC(=O)N1CCN(c2nc3ccc(C)cc3n3cnnc23)CC1	0.9	.	.	.	.	-17.9
Cc1nnc(NC(=O)c2nc(S(=O)(=O)Cc3ccccc3)ncc2Cl)s1	1.9	.	.	7.3	.	-14.7
CCc1ccc(/C(C)=N\Nc2ccc([N+](=O)[O-])cc2)cc1	-1.2	9.9	3.7	19.9	69.0	4.3
COC(=O)CNC(=O)COC(=O)Cc1ccc(Cl)cc1	-0.1	-3.2	.	4.8	10.5	-5.5
Cc1ccc(Nc2nnc(SCC(=O)Nc3ccc(S(=O)(=O)N4CCOCC4)cc3)s2)cc1	33.2*	-8.7	-10.3	7.5	26.4	0.9
O=S(=O)(NCc1ccc(F)cc1)c1ccccc1Br	-0.6	-10.1	0.2	-4.1	.	.
CN(C)CCN=Cc1c(O)n(Cc2ccc3c(c2)OCO3)c(=O)c2ccccc12	-0.7	-0.2	-5.8	12.4	5.8	46.1
CCCC[C@@H]1C[C@H]1[C@@H](NC(=O)c1ccccc1)c1ccccc1C(F)(F)F	-5.4	-5.1	17.2	-1.6	33.7	-9.9
CCCCC(=O)NC(c1ccccc1OC)c1ccc2cccnc2c1O (stereo unspecified)	-3.0	96.3*	137.7*	12.4	72.3*	56.7*
